Data reported in PMC6800648 (Cell chemical biology, 2019).
Values joined by “and” are separate entries in the source; they are usually repeats but may differ in a detail not shown here. Identical values can stand only once. Square brackets hold non-standard residues; d marks the D form. Peptide text beside a SMILES is read from it. * marks the point of attachment. Lys(Me,2-norbornyl) = CN(CCCC[C@H](N)C(=O)O)C1CC2CCC1C2; Benzoyl(4-tBu) = CC(C)(C)c1ccc(C(=O)*)cc1; Lys(Et2) = CCN(CC)CCCC[C@H](N)C(=O)O

What was measured:
[1] = test system: mESCs; test: CellTiter-Glo viability assay in mESCs; format: cell-based, mouse; conditions: 48 hr
Outline: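 Mouse ES cells, 5,000 per well, exposed in technical triplicate for 48 hr at 37°C to a ten-point three-fold dilution series prepared from 50 mM DMSO stocks (0.2% DMSO final). Media-only wells served as negative controls. After equilibrating at room temperature, CellTiter-Glo was added, with 2 min shaking and 10 min settling, then luminescence read.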

[2] = test system: Polycomb target genes; test: RT-qPCR mRNA expression in HEK293 cells; format: cell-based, human; conditions: for effect on transcription of Polycomb target genes: HEK293, 6 μM and 20 μM, 2 days
Outline: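 HEK293 cells were treated with test compounds at 6 µM and 20 µM for 2 days. RNA was reverse-transcribed and Polycomb target transcripts were quantified by qPCR with ~100–150 bp amplicons.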

[3] = target: T1, CBX7 (Mus musculus, UniProt Q8VDS3); format: cell-based; conditions: TetOFF reporter cell line; UNC4976 compared to UNC3866 treatment
T1 sequence (Q8VDS3 1-158): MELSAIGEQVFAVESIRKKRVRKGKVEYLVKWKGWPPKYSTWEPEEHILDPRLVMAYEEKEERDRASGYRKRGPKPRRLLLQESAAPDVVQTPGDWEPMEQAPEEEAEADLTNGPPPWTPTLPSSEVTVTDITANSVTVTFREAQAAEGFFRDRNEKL

[4] = test system: CDYL2 chromodomain; test: Isothermal titration calorimetry; format: binding; conditions: from ITC Kd values
Outline: (§1)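 ITC at 25 °C in 25 mM Tris-HCl pH 7.5, 150 mM NaCl, 2 mM β-mercaptoethanol. Typically 50 µM chromodomain in cell, 0.5 mM test compound in syringe (10:1 kept). Protein quantified by Edelhoch, compound by mass. One 0.2 µl injection then 26 × 1.5 µl injections at 180 s spacing; first point discarded. Kd from one-site nonlinear least-squares fit.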

[5] = test system: CBX6 chromodomain; test: Isothermal titration calorimetry; format: binding; conditions: from ITC Kd values
Outline: as §1

[6] = target: T2, CBX7 chromodomain (Homo sapiens, UniProt O95931); test: Fluorescence polarization; format: biochemical; conditions: for enhancement in CBX7 affinity for FAM-dsDNA: 1:3 ratio of compound to protein titration; for allosteric modulator class of oligonucleotide binding: FP data fit to the Stockton/Ehlert allosteric binding model; for α (factor of enhancement of CBX7 affinity for the DNA probe): Stockton/Ehlert allosteric binding model, 1:3 compound to CBX7, 100 nM FAM-dsDNA
T2 sequence (O95931 1-62): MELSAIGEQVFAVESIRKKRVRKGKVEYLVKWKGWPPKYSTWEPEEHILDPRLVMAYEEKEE
Outline: (§2)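 Buffer: 25 mM Tris-HCl pH 7.4, 100 mM NaCl, 0.05% Tween-20, 2 mM DTT; 100 nM FAM-dsDNA or FAM-ANRIL-RNA; 0.2% DMSO; 30 min at RT. Compound titration: eight-point three-fold series from 100 µM with 30 µM CBX7 chromodomain. Ratio mode: CBX7 and test compound co-diluted at fixed 3:1 from 300 µM/100 µM. Polarisation normalised to a no-protein control; α fitted by the Stockton-Ehlert allosteric model.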

[7] = test system: CBX2 chromodomain; test: Isothermal titration calorimetry; format: binding; conditions: from ITC Kd values
Outline: as §1

[8] = target: T3, CBX7 and RING1B (Mus musculus, UniProt Q8VDS3); test: ChIP-qPCR / ChIP-seq in mESCs; format: cell-based; conditions: 4 hours, 20 μM
T3 sequence (Q8VDS3 1-158): T1 sequence (Q8VDS3 1-158)
T3 sequence (Q9CQJ4 2-336 partner limits assumed): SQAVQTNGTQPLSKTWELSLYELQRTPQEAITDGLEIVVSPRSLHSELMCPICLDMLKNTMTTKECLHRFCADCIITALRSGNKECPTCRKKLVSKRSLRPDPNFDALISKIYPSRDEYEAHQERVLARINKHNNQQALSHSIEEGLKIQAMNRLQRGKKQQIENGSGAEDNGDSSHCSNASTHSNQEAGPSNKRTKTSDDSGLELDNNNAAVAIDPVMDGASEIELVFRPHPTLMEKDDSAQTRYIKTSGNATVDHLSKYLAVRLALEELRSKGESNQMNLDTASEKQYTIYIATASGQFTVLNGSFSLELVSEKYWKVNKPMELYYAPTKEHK

[9] = target: T4, CBX7 (Mus musculus, UniProt Q8VDS3); test: Polycomb in-vivo Assay; format: cell-based
T4 sequence (Q8VDS3 2-69 limits assumed): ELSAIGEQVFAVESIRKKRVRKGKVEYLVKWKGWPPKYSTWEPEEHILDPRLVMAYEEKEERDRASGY

[10] = target: T2, CBX7 chromodomain; test: Electrophoretic mobility shift assay; format: biochemical; conditions: for binding to CBX7 by Coomassie stain (higher molecular weight band shifts): EMSA gel; for effect on FAM-dsDNA binding to CBX7: EMSA, 150 mM CBX7 and 100 nM FAM-dsDNA probe, 1:3 ratio of compound to CBX7
Outline: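 Buffer: 25 mM Tris-HCl pH 7.4, 100 mM NaCl, 0.05% Tween-20, 2 mM DTT. Compound runs used 150 µM CBX7 with 100 nM FAM-DNA probe and 50 µM test compound (0.3% DMSO); protein-only runs used a three-fold CBX7 series. Binding 20 min on ice. Native 10% Tris-glycine gel at 100 V, 4°C, 90 min in the dark. FAM fluorescence imaged, then Coomassie-stained.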

[11] = target: T2, CBX7 chromodomain; test: Fluorescence polarization; format: biochemical
Outline: as §2

[12] = test system: SUZ12 and H3K27me3; test: Capture ChIP-seq in mESCs, SUZ12 and H3K27me3; format: cell-based, mouse
[13] = target: T5, CBX7 chromodomain (Homo sapiens, UniProt O95931); test: Isothermal titration calorimetry; format: binding; conditions: ITC
T5 sequence (O95931 8-62): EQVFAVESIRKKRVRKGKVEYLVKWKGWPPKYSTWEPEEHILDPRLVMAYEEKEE
Outline: as §1

[14] = test system: CBX7 chromodomain; conditions: ref Stuckey et al., 2016a, 2016b; cited from earlier work
[15] = Stockton/Ehlert allosteric binding model, 1:3 compound to CBX7, 100 nM FAM-ANRIL-RNA

In the case of `COC(=O)[C@H](CO)NC(=O)[C@H](CCCCN(C)C1CC2CCC1C2)NC(=O)[C@H](CC(C)C)NC(=O)[C@H](C)NC(=O)[C@H](Cc1ccccc1)NC(=O)c1ccc(C(C)(C)C)cc1` (stereo partly drawn) [UNC4976, methyl N^6-(bicyclo[2.2.1]heptan-2-yl)-N^2-(4-(tert-butyl)benzoyl)-L-phenylalanyl-L-alanyl-L-leucyl-N^6-methyl-L-lysyl-L-serinate] ({Benzoyl(4-tBu)}-FAL[Lys(Me,2-norbornyl)]S-OMe), the “mESC viability upon compound treatment” value ([1]; at 100 μM) is reported as “weak toxicity”, the “effect on transcription of Polycomb target genes” value [2] is reported as “pronounced increase in transcription” and the “fold higher expression than UNC3866 treatment at the same concentration” value ([2]; HEK293, in some cases) is reported as 8 fold. The “derepression of the GFP reporter gene / maintenance of Polycomb silencing” value [3] was “enhanced”, the “selectivity for CBX4/7 over CDYL2” value [4] was 8 fold and the “selectivity for CBX4/7 over CBX6” value [5] was 9 fold. The “change of fluorescence polarization on compound titration” value ([6]; 30 μM CBX7 chromodomain, 100 nM FAM-dsDNA) was “increased polarization”, the “enhancement in CBX7 affinity for FAM-dsDNA” value [6] was “significant enhancement” and the “allosteric modulator class of oligonucleotide binding” value [6] was “positive allosteric modulator”. The “α (factor of enhancement of CBX7 affinity for the DNA probe)” value [6] was 4.2, the “selectivity for CBX4/7 over CBX2” value [7] was 28 fold and the “CBX7 and RING1B binding at PRC1 target TSSs” value [8] was “substantially reduced”. For the same molecule, the EC50 [9] was 3.21 ± 0.352 µM, the “fold more potent than UNC3866 in the CBX7 reporter cell line” value ([9]; EC50 ratio versus UNC3866) was ~ 14 fold and 14 fold and the “binding to CBX7 by Coomassie stain (higher molecular weight band shifts)” value [10] was “showed binding to CBX7”. The “effect on FAM-dsDNA binding to CBX7” value [10] was “enhanced FAM-dsDNA binding”, the “effect on CBX7 binding to FAM-ANRIL-RNA” value ([11]; 1:3 ratio of compound to protein titration) was “promoted enhanced CBX7 binding to RNA” and the “α (factor of enhancement of CBX7 affinity for the RNA probe)” value [11, 15] was 4.0. The “β (ratio of FP factors between [RNA:CBX7:UNC] and [RNA:CBX7])” value [11, 15] was 1.1, the “reduction in SUZ12 binding and H3K27me3” value [12] was “only a mild or insignificant reduction” and the “affinity for CBX4 and CBX7 compared” value [13] was “equipotent affinity”.

For `CCN(CC)CCCC[C@H](NC(=O)[C@H](CC(C)C)NC(=O)[C@H](C)NC(=O)[C@H](Cc1ccccc1)NC(=O)c1ccc(C(C)(C)C)cc1)C(=O)N[C@@H](CO)C(=O)OC` [UNC3866, methyl N^2-(4-(tert-butyl)benzoyl)-L-phenylalanyl-L-alanyl-L-leucyl-N^6,N^6-diethyl-L-lysyl-L-serinate] ({Benzoyl(4-tBu)}-FAL[Lys(Et2)]S-OMe), the “mESC viability upon compound treatment” value [1] is listed as “non-toxic”, the “fold more potent than fragments of the endogenous H3K27me3 peptide” value [14] is listed as greater than 100 fold and the “effect on transcription of Polycomb target genes” value [2] is listed as “either no or a mild effect”. For the same molecule, the “enhancement in CBX7 affinity for FAM-dsDNA” value [6] was “negligible enhancement”, the “allosteric modulator class of oligonucleotide binding” value [6] was “silent allosteric modulator (SAM)” and the “α (factor of enhancement of CBX7 affinity for the DNA probe)” value [6] was 1.5. The “CBX7 and RING1B binding at PRC1 target TSSs” value [8] was “more limited impact”, the EC50 [9] was 41.7 ± 2.24 µM and the “binding to CBX7 by Coomassie stain (higher molecular weight band shifts)” value [10] was “showed binding to CBX7”. The “effect on FAM-dsDNA binding to CBX7” value [10] was “did not have any effect”.
